Laboratory results as given in article PMC3569657 (EMBO Molecular Medicine, 2012).
Values joined by “and” are separate entries in the source; they are usually repeats but may differ in a detail not shown here. Equal entries are not always repeated. Where two headings read alike, the source gives them in different places. Each block holds one molecule with its values, some of them ahead of it. Peptide text beside a SMILES is read from it. * marks the point of attachment. Cbz = O=C(OCc1ccccc1)*; CH2F = FC*

Tests used:
WT-I2PP2A/SET-GFP = WT-I2PP2A/SET-GFP (Homo sapiens, UniProt Q01105); test: anti-GFP pull-down from A549 cells, protein-bound endogenous lipids by LC/MS/MS; type: binding; conditions: for binding of WT-I2PP2A/SET to ceramide, fold: compared to the K209D-I2PP2A/SET (so in the source)
Sequence of WT-I2PP2A/SET-GFP (Q01105 1-277 isoform Q01105-2): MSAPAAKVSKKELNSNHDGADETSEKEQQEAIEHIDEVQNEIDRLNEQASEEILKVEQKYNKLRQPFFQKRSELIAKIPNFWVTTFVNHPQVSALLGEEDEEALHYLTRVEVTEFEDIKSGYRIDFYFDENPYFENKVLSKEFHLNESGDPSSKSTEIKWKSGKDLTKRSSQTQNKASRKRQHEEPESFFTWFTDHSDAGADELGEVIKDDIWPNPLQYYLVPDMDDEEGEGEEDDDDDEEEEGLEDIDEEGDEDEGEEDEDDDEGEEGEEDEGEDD

ATG5−/− MEFs = test: Caspase 3 activity assay, taxol-induced apoptosis; type: cell-based, mouse; conditions: 80 nM and 24 h, compared to WT MEFs
[1] = biological target: purified recombinant human I2PP2A/SET (Homo sapiens, UniProt Q01105); test: SPR binding of purified human I2PP2A/SET to lipid vesicles
Sequence of purified recombinant human I2PP2A/SET (Q01105 1-277 isoform Q01105-2): as above
Summary of the method: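 SPR at 25°C. Sensor chip coated with vesicles of POPC:POPE:x (75:20:5, x = C18-ceramide or test compound) to about 6200 RU, against a POPC:POPE (80:20) control surface, and stabilised with 50 mM NaOH. Protein (I2PP2A/SET, or p47phox-PX control protein) in 20 mM HEPES pH 7.4, 0.16 M KCl was flowed at 5 µl/min. Triplicate sensorgrams per lipid were fitted individually for ka and kd, giving Kd = kd/ka.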

I2PP2A/SET = I2PP2A/SET (Homo sapiens, UniProt Q01105); type: binding; conditions: unlabeled competitor 10 µM; purified I2PP2A/SET
Sequence of I2PP2A/SET (Q01105 1-277 isoform Q01105-2): as above
Summary of the method: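 Recombinant human I2PP2A/SET (His-tag vector), 1–2 µg, incubated with biotin alone or biotin-labelled test compound (1, 5 or 10 µM). Competition runs added unlabelled ceramide or the parent or phosphorylated compound, 10 µM each. Bound protein was captured by streptavidin/avidin column pull-down, and eluates were run on SDS–PAGE and immunoblotted with anti-I2PP2A/SET.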

[2] = system: A549-xenograft-derived tumours; test: A549-xenograft-derived tumour growth in SCID mice; type: in vivo, Balb/c SCID mice
Summary of the method: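 A549 cells, or A549 lines with control shRNA, I2PP2A/SET shRNA or shRNA plus WT-I2PP2A/SET re-expression, grown as flank xenografts in Balb/c SCID mice. Test compound was given by oral gavage at 3 mg/kg/day against vehicle-treated controls: 15 days (n = 12) for parental xenografts, 18 days for the shRNA lines. Tumour volume change was computed relative to untreated sh-control mice at Day 18. Tumours were also examined by electron microscopy for mitochondrial damage and cytoplasmic swelling.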

[3] = FTY720 and P-FTY720 in tumour and serum of A549-xenograft mice by LC/MS/MS; type: in vivo, SCID mice; conditions: mice treated with oral FTY720 3 mg/kg/day
[4] = system: P-PP2A (Y307), c-Myc, hTERT mRNA; test: PP2A signalling markers in A549-xenograft tumours; type: in vivo, SCID mice; conditions: 3 mg/kg/day oral
c-Myc = c-Myc expression in A549 cells by Western blotting; type: cell-based, human; conditions: compared to controls
Summary of the method: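 A549 cells were treated with test compound or its phosphorylated form alongside controls. c-Myc was detected by Western blotting with actin as loading control, and relative c-Myc levels were derived from band quantification.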

c-Myc-V5 = test: Ectopically expressed c-Myc-V5 in MEFs by Western blotting; type: cell-based, mouse
Summary of the method: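 V5-tagged c-Myc was ectopically expressed in WT, SK-1−/− and SK-2−/− mouse embryonic fibroblasts. Cells were exposed to test compound, and c-Myc was detected by Western blotting with actin as loading control. Relative c-Myc levels were derived from band quantification.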

WT MEFs = test: MTT growth assay; type: cell-based; conditions: Mus musculus
SK1−/− MEFs = test: MTT growth assay; type: cell-based; conditions: Mus musculus
SK2−/− MEFs = test: MTT growth assay; type: cell-based; conditions: Mus musculus
[5] = system: Lewis lung adenocarcinoma cell (LLC)-derived allografts; test: Lewis lung adenocarcinoma allograft growth in WT and SK-2−/− mice; type: in vivo, mouse; conditions: 10 mg/kg/day oral, vs controls
Summary of the method: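 Lewis lung adenocarcinoma cells were implanted in flanks of WT (C57BL/6 background) and SK-2−/− mice. Animals were treated with oral test compound at 10 mg/kg or served as controls. Results are given as % change in tumour volume for each genotype against its controls at Day 13.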

[6] = FTY720 and P-FTY720 in serum and tumours of LLC-allograft mice by LC/MS/MS; type: in vivo, mouse; conditions: oral FTY720 10 mg/kg
Summary of the method: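 Lewis lung adenocarcinoma allografts were grown in flanks of WT and SK-2−/− mice. Animals received oral test compound at 10 mg/kg. Parent compound and its phosphorylated form were quantified by LC/MS/MS in the tumours.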

PP2A = PP2A activity assay on A549 cell extracts; type: cell-based, human; conditions: 10 µM FTY720, compared to vehicle-treated controls
Summary of the method: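 PP2A phosphatase activity was measured in extracts of A549, A549/shI2PP2A and A549/shI2PP2A re-expressing WT-I2PP2A/SET (about 60% reconstitution). Cells were grown with or without 10 µM test compound. In a related set, PP2A siRNA knockdown in A549 cells was compared with scrambled-siRNA controls.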

A549 cells [7] = test: Cell death by LDH release; type: cell-based, human; conditions: for effect of pre-treatment on FTY720-mediated cell death / growth suppression: A549 cells, FTY720 20 µM, OA 10 nM
Summary of the method: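 A549 cells were exposed to 20 µM test compound or vehicle for 24 h, and cell death was read as LDH released into the medium. Variants included pre-treatment with okadaic acid (10 nM), Z-VAD or necrostatin, and PP2A siRNA knockdown against scrambled siRNA (knockdown checked by Western blot). Another variant used HA-tagged PP2A overexpression, confirmed by Western blot, compared with controls.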

serum LDH = test: Total LDH released in serum of xenograft-bearing mice; type: in vivo, SCID mice; conditions: mice bearing A549/sh-control xenografts, 3 mg/kg/day oral
Summary of the method: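 Balb/c SCID mice bearing A549/sh-control, sh-I2PP2A/SET or reconstituted WT-I2PP2A/SET xenografts were dosed by daily oral gavage at 3 mg/kg for 18 days, with untreated mice as controls. Total serum LDH was measured by an external analytical lab.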

[8] = system: H157 (K-Ras mutant) human lung cancer cells; test: Cell death by LDH release; type: cell-based; conditions: FTY720 20 µM; for effect on FTY720-mediated cell death: LDH release
Summary of the method: (§1)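 Cell death was assessed in human lung cancer lines H157 (K-Ras mutant) and H827 (EGFR mutant) after exposure to test compound. Conditions compared with controls: RIPK1 inhibition by necrostatin, PP2A inhibition by okadaic acid, and siRNA knockdown of RIPK1 or PP2Ac.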

[9] = system: H827 (EGFR mutant) human lung cancer cells; test: Cell death by LDH release; type: cell-based; conditions: FTY720 20 µM
Summary of the method: as §1

RIPK1−/− MEFs = test: Cell death in RIPK1−/− versus RIPK1+/+ MEFs; type: cell-based, mouse; conditions: FTY720 15 µM, RIPK1−/− compared to RIPK1+/+ MEFs
[10] = system: MEFs obtained from caspase3/7−/− DKO, Bax/Bak−/− DKO or ATG5−/− KO mice; test: MTT growth assay in knockout MEFs; type: cell-based, mouse; conditions: various concentrations
A549 cells [11] = test: Annexin V/7-AAD flow cytometry; type: cell-based, human; conditions: compared to controls
Y122C-I2PP2A/SET-GFP = Y122C-I2PP2A/SET-GFP (Homo sapiens, UniProt Q01105, Y135C); test: anti-GFP pull-down from A549 cells, protein-bound endogenous lipids by LC/MS/MS; type: binding; conditions: compared to vector-transfected controls
Sequence of Y122C-I2PP2A/SET-GFP (Q01105 1-277 isoform Q01105-2 Y122C): as the sequence (Q01105 1-277 isoform Q01105-2) above, with Y122C counted along it

SMILES: CC(=O)O[C@H]1C(=O)[C@@]2(C)[C@H]([C@H](OC(=O)c3ccccc3)[C@]3(O)C[C@H](OC(=O)[C@H](O)[C@@H](NC(=O)c4ccccc4)c4ccccc4)C(C)=C1C3(C)C)[C@]1(OC(C)=O)CO[C@@H]1C[C@@H]2O [taxol]
- caspase 3 activity (apoptosis) (ATG5−/− MEFs): increased caspase 3 activity

SMILES: CCCCCCCCc1ccc(CCC(N)(CO)CO)cc1 [FTY720, 2-amino-2-[2-(4-octylphenyl)ethyl]propane-1,3-diol]
- Kd ([1]; Protein Kd, liposomes POPC:POPE:x (75:20:5), control POPC:POPE (80:20), 1 µM I2PP2A, 20 mM HEPES pH 7.4, 160 mM KCl): ~0.011 µM and 0.011 µM
- competition with B-FTY720-I2PP2A/SET binding (I2PP2A/SET): competed significantly
- tumour suppression in A549/sh-I2PP2A/SET xenografts expressing WT-I2PP2A/SET ([2]; 3 mg/kg/day oral): restored tumour suppressor effects
- tumour suppression in response to I2PP2A/SET knockdown (A549/sh-I2PP2A/SET xenografts) ([2]; 3 mg/kg/day oral): no additional effects
- growth of A549-xenograft-derived tumours ([2]; 3 mg/kg/day oral for 15 days, n = 12, p < 0.05 vs controls): inhibited the growth
- inhibition of growth of A549/control-derived xenografts ([2]; 3 mg/kg/day oral, 18 days, vs vehicle-treated controls): ~80%
- tumours with damaged/swollen mitochondria (TEM) ([2]; oral FTY720, n = 20): ~40%
- accumulation in A549-xenograft-derived tumours [3]: 0.2 pmol/nmol Pi
- accumulation in serum [3]: ~100 pmol/mL
- c-Myc and hTERT mRNA in tumours ([4]; IHC or Western blotting, Q-PCR): decreased
- inactive P-PP2A (Y307) in tumours ([4]; IHC, without affecting total PP2A): decreased
- c-Myc levels (c-Myc): decreased c-Myc levels
- reduced c-Myc expression (c-Myc-V5; SK-1−/− MEFs): 70%
- reduced c-Myc expression (c-Myc-V5; SK-2−/− MEFs): 55%
- reduced c-Myc expression (c-Myc-V5; WT MEFs): 80%
- IC50 (WT MEFs): ~10 µM
- IC50 (SK1−/− MEFs): ~10 µM
- IC50 (SK2−/− MEFs): ~10 µM
- inhibition of tumour growth ([5]; SK-2−/− mice): ~47%
- inhibition of tumour growth ([5]; WT mice): ~60%
- accumulation in tumours grown in WT and SK-2−/− mice [6]: comparable
- PP2A activity (PP2A): enhanced PP2A activity
- cell death (A549 cells [7]; 20 µM, 24 h, LDH release): significantly induced cell death
- increase of FTY720-mediated cell death on overexpression of PP2A-HA (A549 cells [7]; compared to controls): ~40%
- serum LDH (serum LDH): increased serum LDH
- PP2A-dependent necroptosis [8]: detected
- PP2A-dependent necroptosis [9]: detected
- cell death on genetic loss of RIPK1 (RIPK1−/− MEFs): almost completely abrogated cell death
- effect of genetic loss of caspases3/7, Bax/Bak or ATG5 on FTY720-induced cell death [10]: no protective effect
- Annexin V/7-AAD positive cell populations (A549 cells [11]): increased

SMILES: CCCCCCCCCCCCC/C=C/[C@@H](O)[C@H](CO)NC(=O)CCCCCCCCCCCCCCCCC [C18-ceramide]
- Kd ([1]; read-out: Protein Kd, liposomes POPC:POPE:x (75:20:5), control POPC:POPE (80:20), 1 µM I2PP2A, 20 mM HEPES pH 7.4, 160 mM KCl): ~0.011 µM and 0.011 µM
- competition with B-FTY720-I2PP2A/SET binding (I2PP2A/SET): competed significantly

SMILES: CN1C(=O)C(Cc2c[nH]c3ccccc23)NC1=S (centres unmarked) [necrostatin]
- effect of pre-treatment on FTY720-mediated cell death / growth suppression (A549 cells [7]; LDH release): significantly prevented
- effect on FTY720-mediated cell death [8]: prevented FTY720-mediated cell death

SMILES: C=C1[C@@H](O)[C@@H]2O[C@]3(CC[C@H](/C=C/[C@@H](C)[C@@H]4CC(C)=C[C@@]5(O[C@H](C[C@@](C)(O)C(=O)O)CC[C@H]5O)O4)O3)CC[C@H]2O[C@@H]1[C@@H](O)C[C@H](C)[C@H]1O[C@@]2(CCCCO2)CC[C@H]1C [okadaic acid]
- effect on FTY720-mediated cell death [8]: prevented FTY720-mediated cell death

SMILES: CCCCCCCCc1ccc(CC[C@](N)(CO)COP(=O)(O)O)cc1 [P-FTY720]
- Protein Kd ([1]; liposomes POPC:POPE:x (75:20:5), control POPC:POPE (80:20), 1 µM I2PP2A, 20 mM HEPES pH 7.4, 160 mM KCl): below the detection limit
- accumulation in A549-xenograft-derived tumours [3]: 0.05 pmol/nmol Pi
- accumulation in serum [3]: ~400 pmol/mL
- accumulation in serum on loss of SK-2 ([6]; SK-2−/− mice): almost completely abrogated

SMILES: CCCCCCCCCCCCC/C=C/[C@@H](O)[C@@H](N)CO [sphingosine]
- binding of endogenous sphingosine (WT-I2PP2A/SET-GFP; LC/MS/MS after pull-down): bind

SMILES: CC(NC(=O)C(NC(=O)OCc1ccccc1)C(C)C)C(=O)NC(CC(=O)O)C(=O)CF (stereo not drawn) [Z-VAD] (Cbz-Val-Ala-Asp-CH2F; configuration not given here)
- effect of pre-treatment on FTY720-mediated cell death / growth suppression (A549 cells [7]; LDH release): had no effect

Other lines, results leading:

- binding of WT-I2PP2A/SET to ceramide, fold (WT-I2PP2A/SET-GFP): 2.6 fold
SMILES: CCCCCCCCCCCCC/C=C/[C@@H](O)[C@H](CO)NC(=O)CCCCCCCCCCCCCCCCCCCCC [C22]

- binding of WT-I2PP2A/SET to ceramide, fold (WT-I2PP2A/SET-GFP): 1.9 fold
SMILES: CCCCCCCCCCCCC/C=C/[C@@H](O)[C@H](CO)NC(=O)CCCCCCCCCCCCCCCCCCC [C20]

- binding of WT-I2PP2A/SET to ceramide, fold (WT-I2PP2A/SET-GFP): 2.1 fold
SMILES: CCCCCCCCCCCCC/C=C/[C@@H](O)[C@H](CO)NC(=O)CCCCCCCCCCCCCCCCCCCCCCC [C24]

- binding of WT-I2PP2A/SET to ceramide, fold (WT-I2PP2A/SET-GFP): 2.5 fold
- increased binding of Y122C-I2PP2A/SET to ceramide, fold (Y122C-I2PP2A/SET-GFP): ~2.4 fold
SMILES: CCCCCCCCCCCCC/C=C/[C@@H](O)[C@H](CO)NC(=O)CCCCCCCCCCCCCCCCCCCCCCCCC [C26]
